# Experimental data as given in ChEMBL document CHEMBL2390947, “New insight into adenosine receptors selectivity derived from a novel series of [5-substituted-4-phenyl-1,3-thiazol-2-yl] benzamides and furamides” (Eur J Med Chem, 2013).
# Key:
# Adenosine receptor A3 = target: T1, Adenosine receptor A3 (Homo sapiens, UniProt P0DMS8); assay: Displacement of [3H]HEMADO from human adenosine A3 receptor expressed in CHO cells; format: cell-based
# T1 sequence (P0DMS8 whole entry): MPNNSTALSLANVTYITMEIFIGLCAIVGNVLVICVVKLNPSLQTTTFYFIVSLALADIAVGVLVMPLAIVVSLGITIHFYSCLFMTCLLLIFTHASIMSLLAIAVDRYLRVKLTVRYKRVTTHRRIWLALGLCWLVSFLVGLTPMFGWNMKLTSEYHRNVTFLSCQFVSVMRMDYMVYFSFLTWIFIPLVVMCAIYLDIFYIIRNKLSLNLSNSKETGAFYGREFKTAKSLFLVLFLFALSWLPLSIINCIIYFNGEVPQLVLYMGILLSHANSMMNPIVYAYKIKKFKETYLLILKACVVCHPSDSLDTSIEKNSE
# In short: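 Human A3 receptor binding in membranes from stably transfected CHO cells (low-speed then 100,000 × g pellet, stored at -80 °C). Radioligand was the agonist [3H]HEMADO at 1 nM; non-specific binding measured with 100 µM R-PIA. Ki values derived from competition experiments.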
# Adenosine receptor A2a = Adenosine receptor A2a (Homo sapiens, UniProt P29274); assay: Displacement of [3H]NECA from human adenosine A2A receptor expressed in CHO cells; format: cell-based
# Adenosine receptor A2a, sequence (P29274 whole entry): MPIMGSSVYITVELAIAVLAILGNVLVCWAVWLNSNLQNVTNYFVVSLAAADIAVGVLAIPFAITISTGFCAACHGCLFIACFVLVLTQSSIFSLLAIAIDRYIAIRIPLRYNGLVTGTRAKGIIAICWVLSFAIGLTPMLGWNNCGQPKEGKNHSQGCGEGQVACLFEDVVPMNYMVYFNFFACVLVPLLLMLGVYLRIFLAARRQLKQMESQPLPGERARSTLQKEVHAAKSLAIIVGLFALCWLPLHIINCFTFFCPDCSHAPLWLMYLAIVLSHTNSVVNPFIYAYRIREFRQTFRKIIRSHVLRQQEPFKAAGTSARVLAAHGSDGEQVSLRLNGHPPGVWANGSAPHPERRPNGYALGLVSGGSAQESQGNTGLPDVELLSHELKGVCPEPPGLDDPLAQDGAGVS
# In short: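 Membranes prepared from stably transfected CHO cells expressing human A2A receptor by two-step centrifugation (1000 × g, then 100,000 × g), frozen and kept at -80 °C. Competition against 30 nM [3H]NECA, with 100 µM R-PIA for non-specific binding. Ki obtained by competition-curve fitting.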
# Adenosine receptor A1 = target: T2, Adenosine receptor A1 (Homo sapiens, UniProt P30542); assay: Displacement of [3H]CCPA from human adenosine A1 receptor expressed in CHO cells; format: cell-based
# T2 sequence (P30542 whole entry): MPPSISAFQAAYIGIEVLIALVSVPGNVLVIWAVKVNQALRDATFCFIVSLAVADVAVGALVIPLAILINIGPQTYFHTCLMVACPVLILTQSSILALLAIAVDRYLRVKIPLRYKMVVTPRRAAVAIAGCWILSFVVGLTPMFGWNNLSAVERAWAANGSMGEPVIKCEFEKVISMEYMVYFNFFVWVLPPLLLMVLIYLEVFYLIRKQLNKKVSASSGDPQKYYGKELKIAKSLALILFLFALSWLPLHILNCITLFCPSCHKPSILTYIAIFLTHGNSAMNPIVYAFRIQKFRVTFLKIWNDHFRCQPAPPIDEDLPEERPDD
# In short: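 Agonist radioligand competition on membranes from CHO cells stably transfected with human A1 receptor (1000 × g spin to clear debris, crude membranes pelleted at 100,000 × g, stored at -80 °C). Tracer 1 nM [3H]CCPA; non-specific binding defined with 1 mM theophylline. Ki computed from competition curves.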
# Adenosine receptor A2b = target: T3, Adenosine receptor A2b (Homo sapiens, UniProt P29275); assay: Antagonist activity at human adenosine A2B receptor expressed in CHO cells assessed as inhibition of NECA-stimulated adenylyl cyclase activity; format: functional, cell-based
# T3 sequence (P29275 whole entry): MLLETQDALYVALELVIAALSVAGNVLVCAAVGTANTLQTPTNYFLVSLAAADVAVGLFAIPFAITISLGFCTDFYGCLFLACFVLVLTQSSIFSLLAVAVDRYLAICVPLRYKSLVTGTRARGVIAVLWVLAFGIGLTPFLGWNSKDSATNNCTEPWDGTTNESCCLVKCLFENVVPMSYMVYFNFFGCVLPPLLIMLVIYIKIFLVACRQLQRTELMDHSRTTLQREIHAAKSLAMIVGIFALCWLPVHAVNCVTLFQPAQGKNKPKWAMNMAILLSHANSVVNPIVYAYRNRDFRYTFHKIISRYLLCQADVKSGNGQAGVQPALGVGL
# In short: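 Affinity at human A2B receptor taken from inhibition of NECA-stimulated adenylyl cyclase activity. Membranes from stably transfected CHO cells were obtained by a single high-speed spin of the homogenate, resuspended in 50 mM Tris/HCl pH 7.4 and used at once.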
# Homo sapiens [1] = species on record: Homo sapiens; assay: Selectivity ratio of Ki for human adenosine A1 receptor to Ki for human adenosine A2A receptor
# [2] = test system: adenosine A3/A2A receptor ratio (Homo sapiens); assay: Selectivity ratio of Ki for human adenosine A2A receptor to Ki for human adenosine A3 receptor
# Homo sapiens [3] = species on record: Homo sapiens; assay: Selectivity ratio of Ki for human adenosine A2A receptor to Ki for human adenosine A3 receptor
# Homo sapiens [4] = species on record: Homo sapiens; assay: Selectivity ratio of Ki for human adenosine A2B receptor to Ki for human adenosine A3 receptor
# [5] = target: T4, Adenosine receptors; A1 & A3 (Homo sapiens) (UniProt P30542+P0DMS8); assay: Selectivity ratio of Ki for human adenosine A1 receptor to Ki for human adenosine A3 receptor
# Homo sapiens [6] = species on record: Homo sapiens; assay: Selectivity ratio of Ki for human adenosine A3 receptor to Ki for human adenosine A2A receptor
# Homo sapiens [7] = species on record: Homo sapiens; assay: Selectivity ratio of Ki for human adenosine A2A receptor to Ki for human adenosine A2B receptor
# Homo sapiens [8] = species on record: Homo sapiens; assay: Selectivity ratio of Ki for human adenosine A1 receptor to Ki for human adenosine A2B receptor
# Homo sapiens [9] = species on record: Homo sapiens; assay: Selectivity ratio of Ki for human adenosine A2A receptor to Ki for human adenosine A1 receptor
# [10] = target: T4, Adenosine receptors; A1 & A3 (Homo sapiens); assay: Selectivity ratio of Ki for human adenosine A3 receptor to Ki for human adenosine A1 receptor
SMILES,Ki (Adenosine receptor A3) [µM],Ki (Adenosine receptor A2a) [µM],Ki (Adenosine receptor A1) [µM],Ki (Adenosine receptor A2b) [µM],further results
COc1ccc(C(=O)Nc2nc(-c3ccccc3)c(-c3nc(N)c4c(C)c(C)sc4n3)s2)cc1,2.47,> 30,> 100,> 10,–
O=C(Nc1nc(-c2ccccc2)c(C(=O)c2cccnc2)s1)c1ccco1,1.87,0.552,0.177,> 10,–
COc1ccc(C(=O)Nc2nc(-c3ccccc3)c(-c3nc(N)nc(N(C)C)n3)s2)cc1,2.64,2.01,10.4,> 10,–
CN(C)c1nc(N)nc(-c2sc(NC(=O)c3ccco3)nc2-c2ccccc2)n1,0.918,0.179,0.536,8,Ratio Ki (Homo sapiens [1]): 3; Ratio Ki [2]: 5
Cc1sc2nc(-c3sc(NC(=O)c4ccccc4)nc3-c3ccccc3)nc(N)c2c1C,0.676,4.87,7.24,> 10,–
Nc1nc(-c2sc(NC(=O)c3ccco3)nc2-c2ccccc2)nc2sc3c(c12)CCCC3,36.6,14.4,> 10,> 10,–
O=C(Nc1nc(-c2ccccc2)c(-c2nc3ccccc3c(=O)[nH]2)s1)c1ccco1,3.93,8.78,> 10,> 10,–
Cc1ccc(C(=O)Nc2nc(-c3ccccc3)c(-c3nc(N)c4c(C)c(C)sc4n3)s2)cc1,1.38,> 30,> 30,> 10,–
Cc1sc2nc(-c3sc(NC(=O)c4ccco4)nc3-c3ccccc3)nc(N)c2c1C,0.746,5.95,12,> 10,Ratio Ki (Homo sapiens [3]): 8; Ratio Ki (Homo sapiens [4]): > 13; Ratio Ki [5]: 16
COc1ccc(C(=O)Nc2nc(-c3ccccc3)c(C(=O)c3ccccn3)s2)cc1,0.201,0.128,0.688,> 10,Ratio Ki (Homo sapiens [1]): 5.7; Ratio Ki (Homo sapiens [6]): 1.6
O=C(Nc1nc(-c2ccccc2)c(C(=O)c2ccccn2)s1)c1ccco1,0.951,0.0747,0.406,9.11,Ratio Ki (Homo sapiens [1]): 5; Ratio Ki (Homo sapiens [6]): 13
O=C(Nc1nc(-c2ccccc2)c(-c2ccccn2)s1)c1ccco1,2.04,0.193,0.276,0.841,Ratio Ki (Homo sapiens [7]): 0.23; Ratio Ki (Homo sapiens [8]): 0.33
CN(C)c1nc(N)nc(-c2sc(NC(=O)c3ccccc3)nc2-c2ccccc2)n1,0.567,0.327,0.801,> 10,–
Cc1ccc(C(=O)Nc2nc(-c3ccccc3)c(-c3nc(N)nc(N(C)C)n3)s2)cc1,0.816,0.562,3.63,> 30,–
Cc1ccc(C(=O)Nc2nc(-c3ccccc3)c(-c3nc(N)c4c5c(sc4n3)CCCC5)s2)cc1,> 10,> 10,> 10,> 10,–
COc1ccc(C(=O)Nc2nc(-c3ccccc3)c(-c3nc(N)c4c5c(sc4n3)CCCC5)s2)cc1,> 10,> 10,> 10,> 10,–
Nc1nc(-c2sc(NC(=O)c3ccccc3)nc2-c2ccccc2)nc2sc3c(c12)CCCC3,> 10,> 10,> 10,> 10,–
Cc1sc2nc(-c3sc(NC(=O)c4ccco4)nc3-c3ccccc3)[nH]c(=O)c2c1C,> 10,> 100,> 10,> 10,–
O=C(Nc1nc(-c2ccccc2)c(-c2ccncc2)s1)c1ccco1,0.00936,0.00665,0.00058,0.00278,Ratio Ki (Homo sapiens [9]): 11; Ratio Ki [10]: 16
COc1ccc(C(=O)Nc2nc(-c3ccccc3)c(C(=O)c3cccnc3)s2)cc1,> 10,> 10,> 10,> 10,–
